Assay results published in ChEMBL document CHEMBL4138117, “Pentapeptides for the treatment of small cell lung cancer: Optimisation by Nind-alkyl modification of the tryptophan side chain” (Eur J Med Chem, 2017).
Active and inactive are the calls of the source. The rule behind the calls is not given here. *1 amine or outer side, *2 acyl side, *3 side chain or, on linkers, in order; H or OH if unused. Where a SMILES comes first, the peptide text is derived from it. [ ]: non-standard residue; d: D form. X1 = C=CC(C)(C)n1cc(C[C@@H](N[*:1])C(=O)[*:2])c2ccccc21; dTrp(1-Bu) = CCCCn1cc(C[C@@H](N)C(=O)O)c2ccccc21; dNMeF = CN[C@H](Cc1ccccc1)C(=O)O

Experiments:
[1] = Retention time of the compound in mouse plasma at 400 ug/ml after 3 hrs by RP-HPLC method; type: ADME, cell-free
Method in brief: (§1)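 Peptide added to neat mouse plasma at 400 µg/ml and held at 37 °C. Aliquots taken at 0, 3, 24 and 48 h and analysed by RP-HPLC on a C8 column. Parent and degradation product(s) reported as relative percentage; n = 3.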

[2] = Retention time of the compound in mouse plasma at 400 ug/ml after 24 hrs by RP-HPLC method; type: ADME, cell-free; method in brief: as §1
NCI-H69 [3] = experiment: Induction of apoptosis in human H69 cells assessed as loss of plasma membrane integrity at 6 uM after 48 hrs by acridine orange/ethidium bromide staining-based inverted fluorescence microscopic method; type: functional, cell-based
Method in brief: (§2)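 Cells seeded at 1 x 10^4 cells/well and treated with peptide at 6 µM final in complete medium for 48 h at 37 °C, 5% CO2, with an untreated control. Then 1:1 AO/EB mix (100 µg/ml of each dye in PBS) added and cells viewed by inverted fluorescence microscopy at 10x.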

DMS-79 [4] = experiment: Induction of apoptosis in human DMS79 cells assessed as loss of plasma membrane integrity at 6 uM after 48 hrs by acridine orange/ethidium bromide staining-based inverted fluorescence microscopic method; type: functional, cell-based; method in brief: as §2
NCI-H69 [5] = experiment: Induction of apoptosis in human H69 cells assessed as increase in late apoptotic cells at 6 uM after 48 hrs by acridine orange/ethidium bromide staining-based inverted fluorescence microscopic method; type: functional, cell-based; method in brief: as §2
DMS-79 [6] = experiment: Induction of apoptosis in human DMS79 cells assessed as increase in late apoptotic cells at 6 uM after 48 hrs by acridine orange/ethidium bromide staining-based inverted fluorescence microscopic method; type: functional, cell-based; method in brief: as §2
NCI-H69 [7] = experiment: Induction of apoptosis in human H69 cells assessed as increase in necrotic cells at 6 uM after 48 hrs by acridine orange/ethidium bromide staining-based inverted fluorescence microscopic method; type: functional, cell-based; method in brief: as §2
DMS-79 [8] = experiment: Induction of apoptosis in human DMS79 cells assessed as increase in necrotic cells at 6 uM after 48 hrs by acridine orange/ethidium bromide staining-based inverted fluorescence microscopic method; type: functional, cell-based; method in brief: as §2
NCI-H69 [9] = experiment: Induction of apoptosis in human H69 cells assessed as cell shrinkage at 6 uM after 48 hrs by acridine orange/ethidium bromide staining-based inverted fluorescence microscopic method; type: functional; method in brief: as §2
DMS-79 [10] = experiment: Induction of apoptosis in human DMS79 cells assessed as cell shrinkage at 6 uM after 48 hrs by acridine orange/ethidium bromide staining-based inverted fluorescence microscopic method; type: functional; method in brief: as §2
NCI-H69 [11] = experiment: Induction of apoptosis in human H69 cells assessed as chromatin condensation at 6 uM after 48 hrs by acridine orange/ethidium bromide staining-based inverted fluorescence microscopic method; type: functional, cell-based; method in brief: as §2
DMS-79 [12] = experiment: Induction of apoptosis in human DMS79 cells assessed as chromatin condensation at 6 uM after 48 hrs by acridine orange/ethidium bromide staining-based inverted fluorescence microscopic method; type: functional, cell-based; method in brief: as §2
[13] = Drug metabolism in neat mouse plasma at 400 ug/ml by RP-HPLC method; type: ADME, cell-free; settings: TDE = time-dependent effect; method in brief: as §1
[14] = Retention time of the compound in mouse plasma at 400 ug/ml after 48 hrs by RP-HPLC method; type: ADME, cell-free; method in brief: as §1
[15] = Retention time of the compound in mouse plasma at 400 ug/ml measured immediately after compound addition by RP-HPLC method; type: ADME, cell-free; method in brief: as §1
[16] = Drug metabolism in mouse plasma at 400 ug/ml after 48 hrs by mass spectrophotometric method; type: ADME, cell-free
[17] = Metabolic stability in CD1 mouse liver S9 fraction at 400 ug/ml after 1 to 3 hrs in presence of UDPGA, NADPH, GSH, PAPS by RP-HPLC method; type: ADME, subcellular
Method in brief: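 Male CD-1 mouse liver S9 fraction incubated with peptide as in the plasma study, at 37 °C. Reaction started by adding a 1:1:1:1 cofactor mix made in 200 mM Tris pH 7.4 with 2 mM MgCl2; final levels NADPH 1 mM, UDPGA 0.5 mM, GSH 0.05 mM, PAPS 0.05 mg/ml. Aliquots at 0, 1, 2 and 3 h analysed by RP-HPLC.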

NCI-H69 [18] = experiment: Cytotoxicity against human H69 cells assessed as decrease in cell viability after 48 hrs by resazurin dye-based assay; type: functional; settings: NCI-H69, 48 h
Method in brief: (§3)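 H69 and DMS79 suspension cells grown in 10% FBS/RPMI-1640 at 37 °C, 5% CO2. Seeded at 1 x 10^4 cells/well in triplicate and given peptide the same day at 0.1–30 µM final, diluted in 50% FBS/saline. After 48 h, resazurin (0.125 mg/ml in PBS) added for 5 h, then fluorescence read and % viability calculated. Three independent repeats; IC50 taken from dose-response curves.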

DMS-79 [19] = experiment: Cytotoxicity against human DMS79 cells assessed as decrease in cell viability after 48 hrs by resazurin dye-based assay; type: functional; settings: DMS-79, 48 h; method in brief: as §3
[20] = Metabolic stability in neat mouse plasma assessed as parent compound remaining at 400 ug/ml after 3 hrs by RP-HPLC method; type: ADME, cell-free; settings: read-out: Stability; method in brief: as §1
[21] = Metabolic stability in neat mouse plasma assessed as parent compound remaining at 400 ug/ml after 48 hrs by RP-HPLC method; type: ADME, cell-free; settings: read-out: Stability; method in brief: as §1
[22] = Drug metabolism in mouse plasma assessed as formation of (3R,6R,9S,12R,15S)-3,9-dibenzyl-6,12-bis((1-butyl-1H-indol-3-yl)methyl)-15-isobutyl-4,7,10,13-tetraoxo-2,5,8,11,14-pentaazahexadecan-16-oic acid at 400 ug/ml after 48 hrs by mass spectrophotometric method; type: ADME, cell-free
DMS-79 [23] = experiment: Induction of apoptosis in human DMS79 cells assessed as early apoptotic cells at 2 uM after 24 hrs by Annexin V/SYTOX Blue staining-based flow cytometric method (reference value: 6.4 +/- 0.4%); type: functional
DMS-79 [24] = experiment: Induction of apoptosis in human DMS79 cells assessed as late apoptotic cells at 2 uM after 24 hrs by Annexin V/SYTOX Blue staining-based flow cytometric method (reference value: 28.6 +/- 8.2%); type: functional
DMS-79 [25] = experiment: Induction of apoptosis in human DMS79 cells assessed as necrotic cells at 2 uM after 24 hrs by Annexin V/SYTOX Blue staining-based flow cytometric method (reference value: 3.3 +/- 0.6%); type: functional
DMS-79 [26] = experiment: Induction of apoptosis in human DMS79 cells assessed as viable cells at 2 uM after 24 hrs by Annexin V/SYTOX Blue staining-based flow cytometric method (reference value: 61.7 +/- 9.1%); type: functional; settings: DMS-79, 24 h, read-out: Activity
DMS-79 [27] = experiment: Induction of apoptosis in human DMS79 cells assessed as early apoptotic cells at 6 uM after 24 hrs by Annexin V/SYTOX Blue staining-based flow cytometric method (reference value: 6.4 +/- 0.4%); type: functional
DMS-79 [28] = experiment: Induction of apoptosis in human DMS79 cells assessed as late apoptotic cells at 6 uM after 24 hrs by Annexin V/SYTOX Blue staining-based flow cytometric method (reference value: 28.6 +/- 8.2%); type: functional
DMS-79 [29] = experiment: Induction of apoptosis in human DMS79 cells assessed as necrotic cells at 6 uM after 24 hrs by Annexin V/SYTOX Blue staining-based flow cytometric method (reference value: 3.3 +/- 0.6%); type: functional
DMS-79 [30] = experiment: Induction of apoptosis in human DMS79 cells assessed as viable cells at 6 uM after 24 hrs by Annexin V/SYTOX Blue staining-based flow cytometric method (reference value: 61.7 +/- 9.1%); type: functional; settings: DMS-79, 24 h, read-out: Activity
DMS-79 [31] = experiment: Induction of apoptosis in human DMS79 cells assessed as viable cells after 24 hrs by Annexin V/SYTOX Blue staining-based flow cytometric method; type: functional, cell-based
[32] = Drug metabolism in mouse plasma assessed as formation of (3R,6R,9S,12R,15S)-3,9-dibenzyl-6-((1H-indol-3-yl)methyl)-12-((1-butyl-1H-indol-3-yl)methyl)-15-isobutyl-4,7,10,13-tetraoxo-2,5,8,11,14-pentaazahexadecan-16-oic acid at 400 ug/ml after 3 to 48 hrs by RP-HPLC method
[33] = Drug level in mouse plasma treated with (S)-2-((3R,6R,9S,12R)-3,9-dibenzyl-6,12-bis((1-butyl-1H-indol-3-yl)methyl)-4,7,10-trioxo-2,5,8,11-tetraazatridecanamido)-4-methylpentanamide at 400 ug/ml after 48 hrs by mass spectrophotometric method; type: ADME, cell-free
[34] = Drug level in mouse plasma treated with (S)-2-((3R,6R,9S,12R)-3,9-dibenzyl-6,12-bis((1-butyl-1H-indol-3-yl)methyl)-4,7,10-trioxo-2,5,8,11-tetraazatridecanamido)-4-methylpentanamide at 400 ug/ml after 3 to 48 hrs by RP-HPLC method; type: ADME, cell-free; method in brief: as §1

Structure (SMILES)	Retention_time [1] [min]	Retention_time [2] [min]	Activity (NCI-H69 [3])	Activity (DMS-79 [4])	Activity (NCI-H69 [5])	Activity (DMS-79 [6])	Activity (NCI-H69 [7])	Activity (DMS-79 [8])	Activity (NCI-H69 [9])	Activity (DMS-79 [10])	Activity (NCI-H69 [11])	Activity (DMS-79 [12])	Drug metabolism [13]	Retention_time [14] [min]	Retention_time [15] [min]	Drug metabolism [16]	Stability [17]	IC50 (NCI-H69 [18]) [µM]	IC50 (DMS-79 [19]) [µM]	further results
CCCCn1cc(C[C@@H](NC(=O)[C@H](Cc2ccccc2)NC(=O)[C@@H](Cc2cn(CCCC)c3ccccc23)NC(=O)[C@@H](Cc2ccccc2)NC)C(=O)N[C@@H](CC(C)C)C(N)=O)c2ccccc21 (H-[dNMeF][dTrp(1-Bu)]F[dTrp(1-Bu)]L-NH2)	27.93	27.94	Active	Active	Active	Active	Active	Active	Active	Active	Active	Active	Tde	27.94	27.53	Metabolite_Notdetected	Stable	–	–	–
C=CC(C)(C)n1cc(C[C@@H](NC(=O)[C@H](Cc2ccccc2)NC(=O)[C@@H](Cc2c[nH]c3ccccc23)NC(=O)[C@@H](Cc2ccccc2)NC)C(=O)N[C@@H](CC(C)C)C(N)=O)c2ccccc21 (H-[dNMeF][dW]F[X1]L-NH2)	24.89	24.86	–	–	–	–	–	–	–	–	–	–	Tde	24.86	24.62	Metabolite_Detected	–	2.84	4.37	remaining at 3 h, 400 ug/ml [20]: 87.8%; remaining at 48 h, 400 ug/ml [21]: 35.9%
CCCCn1cc(C[C@@H](NC(=O)[C@H](Cc2ccccc2)NC(=O)[C@@H](Cc2c[nH]c3ccccc23)NC(=O)[C@@H](Cc2ccccc2)NC)C(=O)N[C@@H](CC(C)C)C(N)=O)c2ccccc21 (H-[dNMeF][dW]F[dTrp(1-Bu)]L-NH2)	25.29	25.26	Active	Active	Active	Active	Active	Active	Active	Active	Active	Active	Tde	25.23	25	–	Stable	–	–	Drug metabolism [22]: Metabolite_Detected; Activity (DMS-79 [23]): 8%; Activity (DMS-79 [24]): 36.4%; Activity (DMS-79 [25]): 2.3%; viability at 2 µM (DMS-79 [26]): 53.3%; Activity (DMS-79 [27]): 1.9%; Activity (DMS-79 [28]): 95.5%; Activity (DMS-79 [29]): 1.6%; viability at 6 µM (DMS-79 [30]): 1%; Activity (DMS-79 [31]): Dose-dependent effect; Drug metabolism [32]: Metabolite_Detected
CCCCn1cc(C[C@@H](NC(=O)[C@H](Cc2ccccc2)NC(=O)[C@@H](Cc2c[nH]c3ccccc23)NC(=O)[C@@H](Cc2ccccc2)NC)C(=O)N[C@@H](CC(C)C)C(=O)O)c2ccccc21 (H-[dNMeF][dW]F[dTrp(1-Bu)]L-OH)	25.3	25.29	–	–	–	–	–	–	–	–	–	–	–	25.27	25.36	Metabolite_Notdetected	–	> 30	> 30	Drug metabolism [33]: Metabolite_Detected; Drug metabolism [34]: Metabolite_Detected
CN[C@H](Cc1ccccc1)C(=O)N[C@H](Cc1c[nH]c2ccccc12)C(=O)N[C@@H](Cc1ccccc1)C(=O)N[C@H](Cc1c[nH]c2ccccc12)C(=O)N[C@@H](CC(C)C)C(N)=O (H-[dNMeF][dW]F[dW]L-NH2)	–	–	–	–	–	–	–	–	–	–	–	–	–	–	–	–	–	30.7	23	–
